Only some compounds are listed: those with a hit (about 9.6% of all), similar ones and a draw of the others.
HCT116 bCat-KO: primary screen for growth suppressors in beta-catenin knockout HCT116 cells (colon tumor, human); AID 818, 2007; 1.5% of 140,000 active; viability, % at 10 µM; HCT116 beta-catenin knockout viability, CellTiter-Glo, 60 h; stronger effect = lower value;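 active = viability at or under a set limit, the compound median less 4 SD, cut at about 6% in these data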;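 also: 0% = Hyamine 1622 control at 20 µM and 100% = untreated cell control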
TNAP inh hi DEA: human TNAP enzyme inhibitors, primary screen, biochemical, luminescent, high phosphate acceptor level, uHTS | inhibition, % at 20 µM | AID 1135, 2008 | purified TNAP, CDP-star luminescence, 1 M DEA | 0.03% of 200,000 active | Alkaline phosphatase, tissue-nonspecific isozyme (Homo sapiens), P05186;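 active = over 50% inhibition of tissue-nonspecific alkaline phosphatase at 20 µM in the single-dose screen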;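 also: plate controls were DMSO wells for no effect and EDTA-quenched wells as full inhibition for full effect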
Target sequence (P05186 whole entry, looked up): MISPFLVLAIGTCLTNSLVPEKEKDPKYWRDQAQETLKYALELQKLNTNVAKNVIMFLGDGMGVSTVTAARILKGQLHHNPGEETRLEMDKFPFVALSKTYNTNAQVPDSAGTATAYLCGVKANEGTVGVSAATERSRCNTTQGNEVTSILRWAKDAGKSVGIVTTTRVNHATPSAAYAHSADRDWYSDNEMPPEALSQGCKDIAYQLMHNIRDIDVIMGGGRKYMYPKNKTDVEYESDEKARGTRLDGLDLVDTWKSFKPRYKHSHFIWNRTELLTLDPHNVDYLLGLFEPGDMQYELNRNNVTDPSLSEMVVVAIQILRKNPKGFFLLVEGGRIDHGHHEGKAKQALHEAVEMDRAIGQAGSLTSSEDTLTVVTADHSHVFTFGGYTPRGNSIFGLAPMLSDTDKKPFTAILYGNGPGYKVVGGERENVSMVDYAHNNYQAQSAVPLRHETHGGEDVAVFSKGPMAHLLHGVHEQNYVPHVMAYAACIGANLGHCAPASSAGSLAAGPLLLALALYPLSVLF
TNAP act hiacc: TNAP activators at high phosphate acceptor level, primary screen, biochemical, luminescence, uHTS; Alkaline phosphatase, tissue-nonspecific isozyme (Homo sapiens), P05186; purified TNAP, CDP-star luminescence, 1 M DEA, 30 min; stronger effect = higher value; 0 = EDTA background, 1 = DMSO-only activity; activation factor at 20 µM; 200,000 tested, under 10 active; AID 1136, 2008;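 active = activation factor at least 2 at 20 µM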
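system = human TNAP | amount = enzyme diluted 1/800 final | reagent = 100 µM CDP-star substrate | signal = luminescent substrate turnover signal | dosing = one dose, 20 µM | benchmarks = EDTA negative control, DMSO positive control | measure = activation factor | timing = 30 min reaction, room temperature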
TNAP inh noacc: human TNAP enzyme inhibitors, primary screen, biochemical, luminescent, no phosphate acceptor, uHTS; inhibition, % at 20 µM; Alkaline phosphatase, tissue-nonspecific isozyme (Homo sapiens), P05186; 0.26% of 200,000 active; purified TNAP, CDP-star luminescence, 30 min;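 active = tissue-nonspecific alkaline phosphatase inhibition above about 50% at 20 µM in the single-dose screen, limit read from the data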;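 also: 0% = DMSO negative control and 100% = EDTA positive control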
HCT116 PTEN-null: growth suppression of PTEN-null HCT116, primary screen, cell-based, CellTiter-Glo | HCT116 PTEN-null viability, 60 h; stronger effect = lower value | viability, % at 10 µM | 1.2% of 140,000 active | AID 827, 2007;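 active = viability at or below a set limit, 4 SD under the median of all tested compounds, cut at about 3.7% in these data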;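 also: PTEN knockout HCT116 line with beta catenin targeted HCT116 as companion control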
L major viab: Leishmania major promastigote growth inhibition, primary screen | Leishmania major promastigotes, resazurin fluorescence viability | inhibition, % at 10 µM | 9% of 200,000 active; in the data active = inhibition above about 50%;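 also: promastigotes grown with compound for 44 hours at 28 °C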
An asterisk follows results filed as active; / = not tested or not shown.

SMILES | HCT116 bCat-KO | TNAP inh hi DEA | TNAP act hiacc | TNAP inh noacc | HCT116 PTEN-null | L major viab
CCCCS/C(=C(/C#N)C(N)=O)c1cc2c([nH]1)CCCC2 | 20 | 4 | 1 | 1 | 23 | 51*
CCC(=O)NC(c1cccs1)c1cc(Cl)c2cccnc2c1O (centres undefined) | / | -4 | 1 | -8 | / | 98*
O=C(CSc1nc(C2CC2)nc2ccccc12)N1c2ccccc2Sc2ccc(C(F)(F)F)cc21 | 55 | -1 | 1 | -13 | 55 | 16
CSC1=C(C#N)C(c2ccc3c(c2)OCO3)C2=C(CCCC2=O)N1 (centres undefined) | 108 | 0 | 1 | 0 | 96 | 4
Cc1cccc(NC(=S)NC2CCN(Cc3ccccc3)CC2)c1C | 102 | 0 | 1 | -11 | 95 | 89*
CC(=O)N1CCCc2cc(S(=O)(=O)N(CC(C)C)CC(C)C)ccc21 | 92 | 0 | 1 | -4 | 83 | 85*
CCOc1cc(CNC2CCCC2)cc(Cl)c1OCc1ccc(F)cc1 | 0.9* | 3 | 1 | -2 | 0.9* | 100*
CCOC(=O)c1ccc(N/N=C/c2cc(Br)cc([N+](=O)[O-])c2O)cc1 | / | 56* | 0.4 | 48 | / | -2
CN(Cc1cccs1)CC(O)COCc1ccco1 (centres undefined) | 99 | -5 | 1 | -12 | 100 | -1
COc1ccccc1-c1cc(SC)c(C#N)c(=O)o1 | 88 | -1 | 1 | -10 | 87 | -2
O=C(NCc1ccncc1)c1nc(-c2ccc(C(F)(F)F)cc2)no1 | / | -1 | 1 | -4 | / | 10
Cc1cc(C)c2cc(C#N)c(NCCNC(=S)NCCCN3CCOCC3)nc2c1 | / | -5 | 1 | -10 | / | 2
O=C(c1cc2c(s1)CCCC2)N1CCN(C(=O)C2CCCO2)CC1 (centres undefined) | 96 | -1 | 1 | -4 | 98 | -1
CN(C)S(=O)(=O)c1ccc(NC(=O)COC(=O)C2CC3CCCC(C2)C3=O)cc1 (centres undefined) | / | -2 | 1 | 1 | / | 1
Cc1nc2ccccc2c(=O)n1NC(=O)/C=C/c1ccccc1Cl | 90 | -2 | 1 | -7 | 87 | 69*
Cc1ccc(NCC(=O)c2ccc([N+](=O)[O-])cc2)cc1 | / | 4 | 1 | 6 | / | 1
CCN(CC)S(=O)(=O)c1cccc(NC(=O)COC(=O)C2CC3C=CC2C3)c1 (centres undefined) | / | -4 | 1 | 0 | / | 2
Cc1cc(Cl)c(S(=O)(=O)Nc2ccon2)cc1OCC(=O)NC1CCCCC1 | 97 | -1 | 1 | -22 | 92 | -5
COC(=O)c1ccccc1NC(=O)Cn1c(=O)n(Cc2ccccc2)c(=O)c2c(C)c(C)sc21 | 77 | -3 | 1 | -11 | 77 | 89*
Cc1cc(C)nc(Sc2ccc([N+](=O)[O-])cc2[N+](=O)[O-])n1 | 25 | 2 | 1 | 22 | 21 | 87*
O=c1c2ccccc2nc(COc2ccccc2)n1/N=C/c1cn[nH]c1-c1ccccc1 | 64 | -5 | 1.1 | -9 | 19 | 51*
COCCCN1CN(Cc2ccccc2)CNC1=S | 90 | 0 | 1 | -8 | 97 | -2
Clc1ccc(N2COC3c4cccc5cccc(c45)C32)cc1 (centres undefined) | 64 | -2 | 1 | -8 | 71 | -2
CCOC(=O)c1c(NC(=O)C(C)N2CCN(C(=O)c3ccco3)CC2)sc2c1CCCC2 (centres undefined) | 45 | -6 | 1.1 | -14 | 36 | 40
Cc1ccc(-c2cc(C(F)F)n3ncc(C(=O)Nc4c(C)nn(Cc5ccccc5Cl)c4C)c3n2)cc1 | 2.4* | 1 | 1 | -2 | 1.4* | 57*
SMILES | HCT116 bCat-KO | TNAP inh hi DEA | TNAP act hiacc | TNAP inh noacc | HCT116 PTEN-null | L major viab
O=c1oc(Nc2cccc(F)c2)nc2ccccc12 | 112 | -1 | 1 | -10 | 91 | -2
CC(C)NCCOCCSc1ccc(Cl)cc1 | 86 | -6 | 1.1 | -14 | 87 | 90*
O=c1c2ccccc2nc2n1CC/C2=C/N1CCN(c2cccc(C(F)(F)F)c2)CC1 | 81 | -6 | 1.1 | -10 | 85 | 55*
Cc1cc(C)cc(NC(=O)Cn2nnc3ccccc3c2=O)c1 | / | -5 | 1 | 1 | / | -1
CCOc1ccc(CN(CCC#N)C(=S)NC(=O)c2ccccc2)cc1 | 52 | 2 | 1 | 8 | 52 | 20
CCOc1ccccc1NC(=O)CSc1ccc([N+](=O)[O-])cc1 | / | -2 | 1 | -11 | / | -3
CCOC(=O)c1c(NC(=O)C2COc3ccccc3O2)sc2c1CC(C)(C)NC2(C)C (centres undefined) | 2.3* | 2 | 1 | 1 | 0.7* | 99*
COc1ccc(OCC(=O)c2c(O)c3ccccc3oc2=O)cc1 | 110 | -3 | 1 | -12 | 99 | -14
O=C(O)CSC1=NC(=Nc2ccc(Cl)cc2)C2(CCCCC2)N1c1cccc(C(=O)O)c1 | 88 | -2 | 1 | -8 | 92 | 46
CCCOc1c(Br)cc(C2C3=C(CCCC3=O)N(CC)C3=C2C(=O)CCC3)cc1OC | / | -6 | 1.1 | 11 | / | 39
Cc1ccc(NCc2ccccc2OCc2ccccc2F)cc1 | 81 | -10 | 1.1 | -12 | 80 | 6
O=C(/C=C/c1ccc([N+](=O)[O-])cc1)c1cccnc1 | 1.4* | -4 | 1 | -14 | 1.6* | 95*
O=C(C[N+]1(CC#Cc2ccccc2)CCCCC1)c1ccc(Cl)cc1 | / | -3 | 1 | -13 | / | 52*
CC1CN(CCC(=O)Nc2ccc3c(c2)CCC3)CC(C)O1 (centres undefined) | 101 | -5 | 1.1 | -10 | 104 | 86*
Cc1nn(-c2ccccc2)c2c1C(c1ccc([N+](=O)[O-])cc1)N1C(=N2)C(=O)Nc2ccccc21 (centres undefined) | 42 | 4 | 1 | 1 | 32 | 48
COc1ccc(NC(=O)CSc2ncnc3c2sc2ccccc23)c(OC)c1 | 2.2* | 0 | 1 | 0 | 2.2* | -6
c1ccc2c(C3=NNC(=NC4CC4)SC3)c[nH]c2c1 | 86 | 0 | 1 | 1 | 84 | 97*

Bioassay records as filed in PubChem BioAssay.
